In ChEMBL document CHEMBL3585334, “α- and β-Santalols Directly Interact with Tubulin and Cause Mitotic Arrest and Cytotoxicity in Oral Cancer Cells” (2015):
Activity calls are given as the source filed them. No cut-off for these calls is given here.

How the values were obtained:
[1] = Growth inhibition of human SCC25 cells after 48 hrs by sulforhodamine B assay; format: functional; details: SCC-25, 48 h; for CC50: read-out: LC50 (the source's name)
Method in brief: (§1)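 Cells grown in DMEM with 10% FBS and 50 μg/mL gentamicin. They were exposed for 48 h to at least six concentrations, and the SRB assay was the read-out. GI50 was taken from log concentration–response curves of 3–9 independent experiments, each run in triplicate. Values are ± SEM.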

Tubulin (Sus scrofa) [2] = molecular target: T1, Tubulin (Sus scrofa) (UniProt P02554+P02550); assay: Binding affinity to porcine brain tubulin relative to vinblastine
Method in brief: (§2)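 Displacement of colchicine or vinblastine from purified tubulin, with the santalol at up to 7000-fold excess over the reference drug.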

Tubulin (Sus scrofa) [3] = molecular target: T1, Tubulin (Sus scrofa); assay: Inhibition of porcine brain tubulin polymerization
SCC-4 [4] = assay: Induction of mitotic arrest in human SCC4 cells assessed as increase number of cells with a rounded morphology at 55.6 uM after 18 hrs by immunofluorescence microscopy; format: functional, cell-based
[5] = Growth inhibition of human HSC3 cells after 48 hrs by sulforhodamine B assay; format: functional; details: HSC-3, 48 h; for CC50: read-out: LC50 (the source's name); method in brief: as §1
HN5 = assay: Growth inhibition of human HN5 cells after 48 hrs by sulforhodamine B assay; format: functional; details: HN5, 48 h; method in brief: as §1
[6] = Growth inhibition of human CAL27 cells after 48 hrs by sulforhodamine B assay; format: functional; details: CAL-27, 48 h; method in brief: as §1
SCC-4 [7] = assay: Induction of cell cycle arrest in human SCC4 cells assessed as cells accumulation at G2/M phase at 4 times of LC50 concentration after 18 hrs by propidium iodide-staining based flow cytometry; format: functional
Method in brief: (§3)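 SCC-4 cells treated for 18 h with DMSO vehicle, 15 nM paclitaxel, or 1×, 2×, 3× or 4× LC50. Cells were stained with propidium iodide and cell-cycle distribution was read by flow cytometry. Three independent experiments.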

[8] = Growth inhibition of human HSC2 cells after 48 hrs by sulforhodamine B assay; format: functional; details: HSC-2, 48 h; for CC50: read-out: LC50 (the source's name); method in brief: as §1
SCC-4 [9] = assay: Induction of cell cycle arrest in human SCC4 cells assessed as cells accumulation at G2/M phase after 18 hrs by propidium iodide-staining based flow cytometry; format: functional; method in brief: as §3
SCC-4 [10] = assay: Induction of mitotic arrest in human SCC4 cells assessed as punctuate and numerous spindles at 55.6 uM after 18 hrs by immunofluorescence microscopy; format: functional, cell-based
Tubulin (Sus scrofa) [11] = molecular target: T1, Tubulin (Sus scrofa); assay: Inhibition of porcine brain tubulin polymerization at 50 uM
[12] = Growth inhibition of human SCC4 cells after 48 hrs by sulforhodamine B assay; format: functional; details: SCC-4, 48 h; for CC50: read-out: LC50 (the source's name); method in brief: as §1
Tubulin (Sus scrofa) [13] = molecular target: T1, Tubulin (Sus scrofa); assay: Binding affinity to porcine brain tubulin relative to colchicine; method in brief: as §2
[14] = Growth inhibition of human SCC9 cells after 48 hrs by sulforhodamine B assay; format: functional; details: SCC-9, 48 h; for CC50: read-out: LC50 (the source's name); method in brief: as §1
SCC-4 [15] = assay: Induction of mitotic arrest in human SCC4 cells assessed as increase number of cells with a rounded morphology at 61.2 uM after 18 hrs by immunofluorescence microscopy; format: functional, cell-based
SCC-4 [16] = assay: Induction of cell cycle arrest in human SCC4 cells assessed as cells accumulation at G2/M phase at 3 times of LC50 concentration after 18 hrs by propidium iodide-staining based flow cytometry; format: functional; method in brief: as §3
SCC-4 [17] = assay: Induction of mitotic arrest in human SCC4 cells assessed as large multipolar spindles at 61.2 uM after 18 hrs by immunofluorescence microscopy; format: functional, cell-based

T1 sequence (P02550 whole entry, looked up): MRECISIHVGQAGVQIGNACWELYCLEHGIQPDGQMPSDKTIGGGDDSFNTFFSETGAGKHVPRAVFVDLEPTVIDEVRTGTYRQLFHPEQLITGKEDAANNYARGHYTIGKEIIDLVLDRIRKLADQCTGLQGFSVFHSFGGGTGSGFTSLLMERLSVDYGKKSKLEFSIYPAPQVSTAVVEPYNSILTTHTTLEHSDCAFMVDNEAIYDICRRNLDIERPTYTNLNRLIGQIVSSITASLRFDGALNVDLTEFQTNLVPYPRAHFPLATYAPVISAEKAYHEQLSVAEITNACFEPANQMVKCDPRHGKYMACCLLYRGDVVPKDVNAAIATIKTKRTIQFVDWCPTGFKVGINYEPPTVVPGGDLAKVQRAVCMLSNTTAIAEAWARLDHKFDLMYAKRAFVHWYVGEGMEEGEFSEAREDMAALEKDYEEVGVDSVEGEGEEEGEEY
T1 sequence (P02554 whole entry, looked up): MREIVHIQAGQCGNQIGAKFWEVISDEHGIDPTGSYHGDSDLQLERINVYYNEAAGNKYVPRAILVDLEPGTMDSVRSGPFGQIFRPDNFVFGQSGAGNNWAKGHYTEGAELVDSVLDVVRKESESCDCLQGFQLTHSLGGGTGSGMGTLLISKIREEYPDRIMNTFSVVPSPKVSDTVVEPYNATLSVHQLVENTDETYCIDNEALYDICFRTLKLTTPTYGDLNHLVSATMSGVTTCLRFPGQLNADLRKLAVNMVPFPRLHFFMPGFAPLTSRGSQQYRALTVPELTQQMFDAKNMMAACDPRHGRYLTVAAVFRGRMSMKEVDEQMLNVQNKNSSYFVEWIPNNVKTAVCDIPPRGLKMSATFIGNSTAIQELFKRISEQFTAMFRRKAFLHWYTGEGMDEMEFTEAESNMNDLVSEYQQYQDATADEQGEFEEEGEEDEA

SMILES: C/C(=C/CC[C@]1(C)C2C[C@@H]3[C@H](C2)C31C)CO
- GI50 [1]: 3.5 µM
- TGI [1]: 6 µM
- CC50 [1]: 11.6 µM
- fold change (FC) (Tubulin (Sus scrofa) [2]): > 7000
- inhibition (Tubulin (Sus scrofa) [3]): Dose-dependent effect
- Activity (SCC-4 [4]): Active
- GI50 [5]: 3.9 µM
- TGI [5]: 5.4 µM
- CC50 [5]: 7.7 µM
- GI50 (HN5): 5.3 µM
- LC50 (HN5): 12.2 µM
- TGI (HN5): 8.2 µM
- GI50 [6]: 5.5 µM
- LC50 [6]: 11 µM
- TGI [6]: 7.6 µM
- Activity (SCC-4 [7]): Active
- GI50 [8]: 4.6 µM
- TGI [8]: 9.2 µM
- CC50 [8]: 10.8 µM
- Activity (SCC-4 [9]): Dose-dependent effect
- Activity (SCC-4 [10]): Active
- inhibition (Tubulin (Sus scrofa) [11]): Active
- GI50 [12]: 4.5 µM
- TGI [12]: 7.7 µM
- CC50 [12]: 14 µM
- fold change (FC) (Tubulin (Sus scrofa) [13]): > 7000
- GI50 [14]: 3.4 µM
- TGI [14]: 5.3 µM
- CC50 [14]: 9 µM

SMILES: C=C1[C@@H]2CC[C@@H](C2)[C@@]1(C)CC/C=C(/C)CO
- GI50 [1]: 4.2 µM
- TGI [1]: 6.3 µM
- CC50 [1]: 11.1 µM
- Activity (SCC-4 [15]): Active
- fold change (FC) (Tubulin (Sus scrofa) [2]): > 7000
- GI50 [5]: 4.4 µM
- TGI [5]: 6.1 µM
- CC50 [5]: 9.1 µM
- Activity (SCC-4 [16]): Active
- GI50 (HN5): 6.3 µM
- TGI (HN5): 9.6 µM
- GI50 [6]: 5.7 µM
- TGI [6]: 8.4 µM
- Activity (SCC-4 [7]): Active
- GI50 [8]: 7.3 µM
- TGI [8]: 9.4 µM
- CC50 [8]: 11.9 µM
- Activity (SCC-4 [9]): Dose-dependent effect
- Activity (SCC-4 [17]): Active
- inhibition (Tubulin (Sus scrofa) [11]): Active
- GI50 [12]: 5.8 µM
- TGI [12]: 10 µM
- CC50 [12]: 14.3 µM
- fold change (FC) (Tubulin (Sus scrofa) [13]): > 7000
- GI50 [14]: 4.2 µM
- TGI [14]: 6.8 µM
- CC50 [14]: 14.5 µM
